Assay outcomes from PubChem.
This is a sample that favours compounds with a hit; in the whole collection about 1.5% have one here.
CHT allo act = allosteric activators of human choline transporter CHT; Q9GZV3; CHT-expressing cells, membrane potential dye, choline EC20; active compounds read high; LV-AA mutant CHT in HEK293 cells; B-score at 10 µM; 310,000 compounds, 0.49% hits; AID 488977;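 active means initial fluorescence not abnormally high and integrated response B-score, plate-corrected, over 3 SD above library mean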
CHT block = inhibitors of human choline transporter CHT | CHT-expressing cells, membrane potential dye, choline response; active compounds read low | B-score at 10 µM | 310,000 compounds, 0.86% hits | AID 488975;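 active means B-score over 3 SD under the library average, and starting fluorescence ratio not unusually high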;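 further: choline stimulus applied at its EC90 after an EC20 pre-addition; B-score computed on integrated fluorescence ratio after choline addition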
VLA-4 inh = inhibition in a human VLA-4 binding assay | P13612 | VLA-4 expressing cells, ligand binding flow cytometry | inhibition, % (about 7 µM as worked out from the volumes in the protocol) | 330,000 compounds, 0.2% hits | AID 2557; in the data active means inhibition above about 50%
Target sequence (P13612 whole entry, looked up): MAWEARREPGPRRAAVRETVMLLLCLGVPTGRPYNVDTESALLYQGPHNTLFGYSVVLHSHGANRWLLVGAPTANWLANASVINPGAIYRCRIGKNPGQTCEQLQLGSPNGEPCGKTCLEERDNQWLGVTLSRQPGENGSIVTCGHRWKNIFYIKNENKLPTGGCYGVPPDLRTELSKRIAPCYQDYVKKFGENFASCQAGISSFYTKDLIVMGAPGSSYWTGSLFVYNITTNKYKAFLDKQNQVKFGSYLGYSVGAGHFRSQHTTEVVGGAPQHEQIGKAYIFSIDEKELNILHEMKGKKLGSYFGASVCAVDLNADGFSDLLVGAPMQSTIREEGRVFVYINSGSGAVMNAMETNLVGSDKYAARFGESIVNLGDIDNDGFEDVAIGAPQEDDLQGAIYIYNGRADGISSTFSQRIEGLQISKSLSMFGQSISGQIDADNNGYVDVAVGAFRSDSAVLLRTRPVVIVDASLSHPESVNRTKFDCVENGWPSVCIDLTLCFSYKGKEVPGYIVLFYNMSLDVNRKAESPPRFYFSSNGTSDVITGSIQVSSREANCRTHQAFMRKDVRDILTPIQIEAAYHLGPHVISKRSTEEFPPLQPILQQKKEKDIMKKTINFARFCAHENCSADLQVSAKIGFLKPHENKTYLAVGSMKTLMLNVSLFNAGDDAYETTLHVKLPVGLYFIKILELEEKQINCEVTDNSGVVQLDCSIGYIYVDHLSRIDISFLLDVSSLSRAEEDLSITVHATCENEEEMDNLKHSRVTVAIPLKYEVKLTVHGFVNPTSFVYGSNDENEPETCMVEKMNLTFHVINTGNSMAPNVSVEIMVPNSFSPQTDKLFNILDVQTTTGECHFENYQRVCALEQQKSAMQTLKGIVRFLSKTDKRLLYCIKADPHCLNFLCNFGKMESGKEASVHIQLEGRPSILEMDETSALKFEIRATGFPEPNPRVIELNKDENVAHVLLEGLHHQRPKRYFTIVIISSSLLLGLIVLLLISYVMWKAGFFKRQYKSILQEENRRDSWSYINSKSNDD
T cell HTS = T cell immune modulation candidate; response (vesicle binding), % at 7 µM; 330,000 compounds, 0.068% hits; 2C CD8+ T cell-vesicle binding, flow cytometry; active compounds read low;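 active means response, share of CD8 T cells binding vesicles, and their 90th percentile fluorescence all below set limits, cut at about 80% in these data, passing the limit was not always enough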;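 further: values below 100% mean blocked vesicle binding to the CD8+ T cells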
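Assay system – 2C mouse CD8+ T cells · Also added – QL9-loaded Drosophila micro-vesicles · Timing – Cell–vesicle co-incubation 1.5 h at 37 °C, staining 20 min on ice · Signal – flow cytometry of vesicle-bound cells · Measure – percent CD8+ FL2 mean versus row control · Controls – Peptide-free naked vesicles (low) and QL9 vesicles with 0.7% DMSO vehicle (high)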
VLA-4 allo CP = human VLA-4 allosteric modulation in cherry picked compounds; shares compounds with VLA-4 inh; U937 cells, HUTS-21 LIBS mAb binding, flow cytometry; LDV ligand present at threefold Kd; inhibition, % at 6.7 µM; 1,300 compounds, 2% hits; AID 2813; in the data active means inhibition above about 40%;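 further: 0% = ligand without compound and 100% = no ligand background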
* = called active by the depositor; i = inactive; . = not tested or not shown; ! = repeats disagree.

SMILES | CHT allo act | CHT block | VLA-4 inh | T cell HTS | VLA-4 allo CP
COc1ccc(C(=O)c2c3ccccc3[n+]([O-])n2CCC(N)=O)cc1 | i | i | 55* | 202 | 7
Cc1cc2ccccc2n1CCNC(=O)C1CCCCC1 | i | i | -7 | 386 | .
c1ccc(CCC2CCCCN2Cc2nc(C3CC3)no2)cc1 (centres undefined) | i | i | 45 | 243 | -15
O=C(CCC(=O)Nc1ccc(F)cc1)N/N=C/c1ccncc1 | i | i | 56* | 285 | 0
CCOc1c(OC)cccc1C1CC(=O)Nc2cc3c(cc21)OCCO3 (centres undefined) | i | i | -10 | 617 | -6
CCCc1nc(NCc2ccccc2)c(C#N)c2c1CCCC2 | i | i | 19 | 149 | .
Cc1cc(=O)[nH]c(-n2nc(C)cc2C)n1 | i | i | 94* | 668 | 15
COc1ccc(CCNC(=O)C2CC(c3cc(C(F)(F)F)cc(C(F)(F)F)c3)=NO2)cc1 (centres undefined) | i | i | -12 | 692 | .
C=CCN1c2ccccc2[C@]23C[C@@H](C(=O)OC)N(C(=O)c4ccc(Br)cc4)C2=NC(C(=O)OC)=C(C(=O)OC)[C@H]13 | i | i | 51* | 275 | 12
COc1ccc(-c2sc3cc4c(cc3c2-c2ccc(OCCN3CCOCC3)cc2)OCO4)cc1 | . | . | 26 | 349 | 15
Nc1cccc(S(=O)(=O)Nc2ccccc2)c1 | i | i | 20 | 422 | 5
CC(=O)Nc1ccc(N2C(=O)CC(N3CC(C)OC(C)C3)C2=O)cc1 (centres undefined) | i | i | 5 | 374 | 9
COc1ccc(CCNC(=O)Cn2c(=O)oc3ccccc32)cc1OC | i | i | 0 | 257 | -12
CC(C)CC(=O)Nc1ccc2c(c1)nc(CCN1CCOCC1)n2C | i | i | 43 | 261 | -18
COc1ccc(C(C)=O)cc1CSc1nncn1C | i | i | 31 | 234 | .
CCN(CC)S(=O)(=O)c1ccc(N2CCOCC2)c(NS(=O)(=O)c2ccc(C)cc2)c1 | i | i | 6 | 268 | .
COc1ccc(Br)cc1CNC(=O)CCCc1cn(C)c2ccccc12 | i | i | 53* | 461 | -4
COc1ccc(C(=O)Nc2nncs2)cc1S(=O)(=O)N1CCOCC1 | i | i | 59* | 205 | -3
O=C(O)c1ccc2c3c(cccc13)C(=O)N(c1cccc3ccccc13)C2=O | i | i | 8 | 636 | .
O=C(CSc1nnc(Nc2ccccc2)s1)NN1C(=O)NC2(CCCCC2)C1=O | i | i | 49 | 247 | -8
O=C(Nc1cccnc1)c1ccc(COc2cc(Cl)ccc2Cl)o1 | i | i | 3 | 100 | .
O=C(CCc1nc(-c2ccc(F)cc2)no1)Nc1cccc(C(=O)NC2CC2)c1 | . | . | 21 | 280 | .
COCCN1CC(=O)N2C(c3cccc(C)c3)c3[nH]c4ccccc4c3C[C@H]2C1=O (some centres undefined) | i | i | 41 | 199 | -3
CCOc1ccc(CNC(=O)c2ccc3nc(N4CCOCC4)sc3c2)cc1 | i | i | 6 | 340 | 2
COc1cc(-c2nnc(SCC(=O)c3ccc(C)cc3)o2)cc(OC)c1OC | i | i | -12 | 744 | .
SMILES | CHT allo act | CHT block | VLA-4 inh | T cell HTS | VLA-4 allo CP
Cc1cccc(C(=O)OCC(=O)N2CCCCCC2)c1C | . | . | -2 | 305 | 0
COc1cc(NC(=O)c2cc(S(=O)(=O)N3CCCCC3)ccc2N2CCOCC2)cc(OC)c1 | i | i | 0 | 238 | 3
COCCNC(=O)/C(C#N)=C/c1c(F)cccc1Cl | i | i | 5 | 177 | 5
Cc1ccc(S(=O)(=O)N(C)C)cc1NC(=O)c1cc(S(=O)(=O)N2CCCCC2)ccc1N1CCOCC1 | . | . | . | . | 0
COc1ccc(N2CC(C(=O)N(CC(C)C)c3c(N)n(Cc4ccccc4)c(=O)[nH]c3=O)CC2=O)c(OC)c1 (centres undefined) | i | i | -16 | 404 | .
CCCCC(=O)OCC(=O)c1[nH]c(C)c(C(=O)OCC)c1C | i | i | -15 | 766 | 2
C=CCn1c(SCc2c(C)noc2C)nc2cc(C(=O)O)ccc2c1=O | i | i | 3 | 368 | .
COc1ccccc1-c1cc(C(F)(F)F)nc(S(=O)(=O)CCCC(=O)N2CCCCC2C)n1 (centres undefined) | i | i | 50* | 734 | 14
COc1ccc(OC)c(/C=N/c2c(-c3ccc(O)c(OC)c3)nc3ccccn23)c1 | i | i | 51* | 249 | 5
Cc1cc(C(=O)NNC(=O)C2CCCC2)c(C)o1 | i | i | 70* | i | -4
Cc1ccc(N(CC2=NCCN2)c2cccc(O)c2)cc1 | i | i | 55*! | 514 | 6
CC(C)(C)c1nnc(NC(=O)NS(=O)(=O)c2ccccc2)s1 | i | i | 73* | 329 | 3
COc1cccc(CNS(=O)(=O)c2ccc3c(c2)N(C)CCO3)c1 | i | i | -12 | 445 | .
Cc1cccc(C)c1OCC(=O)Nc1ncn[nH]1 | i | i | 52* | 344 | -8
CC(C)N1CCN(Cc2cc(F)ccc2-n2cccn2)CC1CCO (centres undefined) | i | i | 0 | 205 | .
CCOC(=O)c1c(-c2ccccc2)csc1NC(=O)CCN1C(=O)c2ccccc2C1=O | i | i | 43 | 224 | 9
COc1cccc(-c2nc(C(=O)NCC3CCCO3)cc3c2[nH]c2ccccc23)c1 (centres undefined) | i | i | -14 | 226 | .
COc1c(C=O)cc2c3c1CCCN3CCC2 | i | i | -2 | 137 | .
Nc1ccc(S(=O)(=O)c2ccccc2)nc1 | i | i | 44 | 176 | -10
CC1C(=O)N2CCCc3cc(S(=O)(=O)Nc4ccccc4C(N)=O)cc1c32 (centres undefined) | i | i | 9 | 502 | -5
O=C(Nc1ccc2oc(-c3ccccc3)nc2c1)c1ccc2c(c1)OCCO2 | i | i | 60* | 171 | 2
O=C(CCCn1c(=O)[nH]c2ccccc2c1=O)NC1CCCCCC1 | i | i | -6 | 446 | .
COc1ccc(NCc2ccc(OC)c(OC)c2)cc1 | i | i | -9 | 485 | .
C=CCNC(=O)Cn1c(=O)c2c(ncn2CCC(C)C)n(Cc2ccccc2)c1=O | i | i | 50* | 217 | -1
COc1ccc(C(=O)NNC(=O)CSc2nnnn2C)cc1 | i | i | 1 | 62* | .
O=C(/C=C/c1ccccc1)C1=C(O)C(=O)N(CCO)C1c1cccc([N+](=O)[O-])c1 (centres undefined) | i | i | -13 | 431 | .
CCOc1cc(/C=C2/C(=N)N3C(=NC2=O)SN=C3S(C)(=O)=O)ccc1OC(=O)c1ccco1 | i | i | 16 | 649 | .
COc1ccc(OC)c(NC(=O)CCN2CCCCC2)c1 | i | i | 5 | 76* | .
COc1ccc(C2=NN(C(=O)CSc3nc(=O)n4cc(C)ccc4n3)C(c3ccc(C)cc3)C2)cc1 (centres undefined) | i | i | -38 | 155 | .
